Laboratory results from ChEMBL document CHEMBL2440017, “Discovery of a potent, selective, and orally bioavailable histamine H3 receptor antagonist SAR110068 for the treatment of sleep-wake disorders” (Bioorg Med Chem Lett, 2013).
Activity calls are given as the source filed them. The rule behind the calls is not given here.

Columns and labels:
Rattus norvegicus [1] = assay: Awakening activity in rat assessed as increased wakefulness at 3 to 10 mg/kg, po after 4 hrs; type: functional, organism-based
Outline: (§1)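 Rats given compound orally at 3 or 10 mg/kg, or reference drugs i.p. or p.o. at 10 mg/kg. EEG recorded during the light phase and scored as wakefulness, slow wave sleep and REM sleep. Time-course analysis of the effects.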

Rattus norvegicus [2] = assay: Awakening activity in rat assessed as increased wakefulness at 3 to 10 mg/kg, po; type: functional, organism-based; outline: as §1
[3] = Plasma concentration in cynomolgus monkey at 30 mg/kg, iv after 15 mins; type: ADME, organism-based, Macaca fascicularis; set-up: dose 30 mg/kg, route intravenous
Cynomolgus monkey [4] = assay: Cardiotoxicity in cynomolgus monkey assessed as blood arterial pressure and heart rate at 10 mg/kg, iv; type: toxicity, organism-based, Macaca fascicularis; set-up: dose 10 mg/kg, route intravenous; settings: in vivo
Outline: (§2)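 Anaesthetized cynomolgus monkeys dosed 10 mg/kg i.v. Arterial blood pressure, heart rate and ECG (PR, QRS, QTc intervals) monitored. Plasma drug sampled at 5, 15 and 30 min post-dose.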

Cynomolgus monkey [5] = assay: Cardiotoxicity in cynomolgus monkey assessed as PR, QRS, QTc interval at 10 mg/kg, iv; type: toxicity, organism-based, Macaca fascicularis; set-up: dose 10 mg/kg, route intravenous; settings: in vivo; outline: as §2
Mus musculus [6] = assay: Toxicity in mouse assessed as behavioral side effect at 10 to 30 mg/kg, po; type: organism-based; set-up: dose 10-30 mg/kg, route oral; settings: in vivo
Outline: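 Acute oral behavioral safety evaluation in mice. Oral doses were 0, 10 and 30 mg/kg. Behavioral, neurologic and autonomic signs were scored.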

Mus musculus [7] = assay: Toxicity in mouse assessed as behavioral side effect at 30 mg/kg, po; type: organism-based; set-up: dose 30 mg/kg, route oral; settings: in vivo
Outline: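 Group acute oral behavioral safety study in mice at 30 mg/kg p.o., scored for behavioral side effects.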

[8] = molecular target: Voltage-gated inwardly rectifying potassium channel KCNH2 (Homo sapiens, UniProt Q12809); assay: Inhibition of human ERG expressed in CHO cells by patch-clamp technique; type: cell-based
Outline: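 hERG current recorded by whole-cell patch clamp in CHO cells stably transfected with the human ERG gene.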

[9] = Activation of p-glycoprotein (unknown origin); settings: human
[10] = Inhibition of p-glycoprotein (unknown origin); settings: human
[11] = AUC in Sprague-Dawley rat brain at 10 mg/kg, po; type: ADME, organism-based; set-up: dose 10 mg/kg, route oral
Outline: (§3)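 Oral gavage at 10 mg/kg to male OF1 mice (vehicle 5% DMSO/0.5% MC/0.2% Tween80, 1.0 mg/mL) or male Sprague-Dawley rats (vehicle 0.5% MC/0.2% Tween80, 1.0 mg/mL). Plasma and brain exposure and half-life determined.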

[12] = AUC (0 to infinity) in Sprague-Dawley rat brain at 2 mg/kg, iv; type: ADME, organism-based; set-up: dose 2 mg/kg, route intravenous, time infinity
Outline: (§4)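 Male OF1 mice or male Sprague-Dawley rats, single 2 mg/kg i.v. dose. Mouse vehicle 50% 1-methyl-2-pyrrolidinone in saline at 1.0 mg/mL; rat vehicle saline at 0.5 mg/mL. Plasma and brain levels followed over time; AUC0-inf, t1/2 and clearance derived from exposure. Brain/plasma ratio uses i.v. AUC0-inf.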

Plasma [13] = assay: Clearance in Sprague-Dawley rat plasma at 2 mg/kg, iv; type: ADME, organism-based; set-up: dose 2 mg/kg, route intravenous; settings: in vivo; outline: as §4
[14] = Volume of distribution in Sprague-Dawley rat plasma at 2 mg/kg, iv; type: ADME, organism-based; set-up: dose 2 mg/kg, route intravenous
Outline: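 Male Sprague–Dawley rats received 2 mg/kg i.v. (0.5 mg/mL in saline) or 10 mg/kg p.o. (1.0 mg/mL in 0.5% MC/0.2% Tween80). Plasma and brain AUC0-inf were measured, and the B/P ratio was calculated from i.v. AUC0-inf.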

[15] = Elimination half life in Sprague-Dawley rat plasma at 2 mg/kg, iv; type: ADME, organism-based; set-up: dose 2 mg/kg, route intravenous; settings: read-out: beta t1/2 (converted); outline: as §4
[16] = Ratio of AUC (0 to infinity) in OF1 mouse brain to AUC (0 to infinity) in OF1 mouse plasma at 2 mg/kg, iv; type: ADME, organism-based; set-up: dose 2 mg/kg, route intravenous; settings: read-out: Ratio AUC
Outline: (§5)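 Male OF1 mice received 2 mg/kg i.v. (1.0 mg/mL in 50% 1-methyl-2-pyrrolidinone/saline) or 10 mg/kg p.o. (1.0 mg/mL in 5% DMSO/0.5% MC/0.2% Tween80). Plasma and brain AUC0-inf were measured, and the B/P ratio was calculated from i.v. AUC0-inf.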

[17] = AUC (0 to infinity) in Sprague-Dawley rat plasma at 2 mg/kg, iv; type: ADME, organism-based; set-up: time infinity, dose 2 mg/kg, route intravenous; outline: as §4
[18] = AUC (0 to infinity) in OF1 mouse brain at 2 mg/kg, iv; type: ADME, organism-based; set-up: time infinity, dose 2 mg/kg, route intravenous; outline: as §4
[19] = Elimination half life in OF1 mouse brain at 2 mg/kg, iv; type: ADME, organism-based; set-up: dose 2 mg/kg, route intravenous; settings: read-out: beta t1/2 (converted); outline: as §4
[20] = Elimination half life in OF1 mouse plasma at 10 mg/kg, po; type: ADME, organism-based; set-up: dose 10 mg/kg, route oral; settings: read-out: beta t1/2 (converted); outline: as §3
[21] = Oral bioavailability in OF1 mouse plasma at 10 mg/kg; type: ADME, organism-based; outline: as §5
Plasma [22] = assay: Clearance in OF1 mouse plasma at 2 mg/kg, iv; type: ADME, organism-based; set-up: dose 2 mg/kg, route intravenous; settings: in vivo; outline: as §4
[23] = Volume of distribution in OF1 mouse plasma at 2 mg/kg, iv; type: ADME, organism-based; set-up: dose 2 mg/kg, route intravenous; outline: as §5
Cytochrome P450 2D6 = Cytochrome P450 2D6 (Homo sapiens, UniProt P10635); assay: Inhibition of CYP2D6 (unknown origin); type: ADME
Cytochrome P450 2C9 = Cytochrome P450 2C9 (Homo sapiens, UniProt P11712); assay: Inhibition of CYP2C9 (unknown origin); type: ADME
CYP3A4 = CYP3A4 (Homo sapiens, UniProt P08684); assay: Inhibition of CYP3A4 (unknown origin) at 0.5 uM; type: ADME
Hepatocyte = assay: Clearance in human hepatocytes; type: ADME, cell-based
Outline: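 Human hepatocytes in vitro, n = 4 preparations. Metabolic clearance expressed per 10^6 hepatocytes per hour. Also tested at a lower 0.5 concentration to check for concentration dependence.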

[24] = Metabolic stability in rabbit microsomes; type: ADME, Oryctolagus cuniculus, Microsome
Outline: (§6)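 Percentage biotransformation measured in vitro in liver microsomes of each species.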

[25] = Metabolic stability in guinea pig microsomes; type: ADME, Cavia porcellus, Microsome; outline: as §6
Plasma [26] = assay: Metabolic stability in rabbit plasma; type: ADME, cell-free, Oryctolagus cuniculus
Outline: (§7)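 Compound stability measured in plasma of each species in vitro.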

[27] = Metabolic stability in guinea pig plasma; type: ADME, cell-free, Cavia porcellus; outline: as §7
Plasma [28] = assay: Metabolic stability in rat plasma; type: ADME, cell-free; outline: as §7
[29] = molecular target: Histamine H3 receptor (Cavia porcellus) (UniProt Q9JI35); assay: Antagonist activity at histamine H3 receptor in guinea pig ileum assessed as inhibition of RAMH-induced inhibition of electrical field-stimulated contraction; type: tissue-based
Outline: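 Isolated guinea pig ileum contracted by electrical field stimulation. Contractions inhibited with the H3 agonist RAMH; test compound examined for competitive antagonism of this RAMH effect.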

Histamine H3 receptor = Histamine H3 receptor (Homo sapiens, UniProt Q9Y5N1); assay: Antagonist activity at human histamine H3 receptor expressed in CHO cells co-expressing CRE-Luc; type: functional, cell-based
[30] = Drug degradation in gastrointestinal tract simulation medium after 48 hrs at room temperature; type: physicochemical; settings: read-out: Drug degradation
Outline: (§8)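 Compound kept 48 h at room temperature in water, aqueous solutions of pH 1.0–7.4, DMSO, or GI-tract simulation medium. Percent degradation measured.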

[31] = Drug degradation in aqueous solution at pH 1.0 to 7.4 after 48 hrs at room temperature; type: physicochemical; settings: read-out: Drug degradation; outline: as §8
[32] = Drug degradation in DMSO after 48 hrs at room temperature; type: physicochemical; settings: read-out: Drug degradation; outline: as §8
[33] = Drug degradation in water after 48 hrs at room temperature; type: physicochemical; settings: read-out: Drug degradation; outline: as §8
Histamine receptor H3 = Histamine receptor H3 (Macaca mulatta, UniProt Q865E1); assay: Displacement of [3H]N-alpha-methylhistamine from rhesus monkey histamine H3 receptor expressed in CHO cells; type: cell-based
Outline: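 Membranes from CHO cells stably expressing rhesus monkey H3 receptor. Competition binding against [3H]N-α-methylhistamine; Ki values are means of three or more determinations.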

CYP3A4, sequence (P08684 whole entry): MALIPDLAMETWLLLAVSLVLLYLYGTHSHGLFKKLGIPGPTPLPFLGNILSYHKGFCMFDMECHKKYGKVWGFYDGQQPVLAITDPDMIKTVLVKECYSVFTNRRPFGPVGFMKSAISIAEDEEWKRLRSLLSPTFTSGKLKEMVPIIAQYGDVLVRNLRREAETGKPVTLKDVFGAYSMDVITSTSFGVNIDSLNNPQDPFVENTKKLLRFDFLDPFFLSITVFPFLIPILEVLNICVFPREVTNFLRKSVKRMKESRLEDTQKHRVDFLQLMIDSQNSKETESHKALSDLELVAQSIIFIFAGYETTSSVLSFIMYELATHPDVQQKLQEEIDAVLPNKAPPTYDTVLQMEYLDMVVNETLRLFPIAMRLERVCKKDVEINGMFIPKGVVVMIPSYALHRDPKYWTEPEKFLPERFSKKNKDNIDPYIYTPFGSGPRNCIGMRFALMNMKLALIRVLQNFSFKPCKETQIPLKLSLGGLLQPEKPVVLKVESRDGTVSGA
Cytochrome P450 2D6, sequence (P10635 whole entry): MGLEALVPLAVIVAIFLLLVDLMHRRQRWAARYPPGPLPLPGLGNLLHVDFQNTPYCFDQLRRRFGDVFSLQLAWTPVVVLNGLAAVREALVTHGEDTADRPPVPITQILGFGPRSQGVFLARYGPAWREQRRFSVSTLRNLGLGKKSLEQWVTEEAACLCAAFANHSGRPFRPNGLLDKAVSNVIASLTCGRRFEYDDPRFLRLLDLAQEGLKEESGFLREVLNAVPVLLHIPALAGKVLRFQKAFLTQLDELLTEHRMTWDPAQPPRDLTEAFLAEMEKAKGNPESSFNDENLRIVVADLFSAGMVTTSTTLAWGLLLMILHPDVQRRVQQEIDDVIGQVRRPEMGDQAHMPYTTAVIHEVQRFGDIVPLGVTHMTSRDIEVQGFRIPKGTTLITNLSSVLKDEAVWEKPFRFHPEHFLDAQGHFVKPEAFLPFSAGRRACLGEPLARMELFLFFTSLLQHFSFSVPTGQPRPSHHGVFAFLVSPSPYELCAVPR
Cytochrome P450 2C9, sequence (P11712 whole entry): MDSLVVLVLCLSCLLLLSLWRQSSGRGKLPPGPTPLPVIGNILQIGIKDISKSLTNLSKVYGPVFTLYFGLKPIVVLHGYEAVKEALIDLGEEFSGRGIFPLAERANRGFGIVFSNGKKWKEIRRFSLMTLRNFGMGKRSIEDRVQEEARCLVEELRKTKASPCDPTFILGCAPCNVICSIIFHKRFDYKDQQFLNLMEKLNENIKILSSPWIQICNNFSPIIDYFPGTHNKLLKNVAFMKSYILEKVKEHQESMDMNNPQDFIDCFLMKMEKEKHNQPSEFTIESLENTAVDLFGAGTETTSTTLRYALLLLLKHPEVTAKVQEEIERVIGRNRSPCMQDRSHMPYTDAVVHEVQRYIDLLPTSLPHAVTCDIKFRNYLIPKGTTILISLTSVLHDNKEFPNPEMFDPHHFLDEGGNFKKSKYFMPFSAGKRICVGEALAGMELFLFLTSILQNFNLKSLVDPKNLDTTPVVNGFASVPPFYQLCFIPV
Histamine receptor H3, sequence (Q865E1 whole entry): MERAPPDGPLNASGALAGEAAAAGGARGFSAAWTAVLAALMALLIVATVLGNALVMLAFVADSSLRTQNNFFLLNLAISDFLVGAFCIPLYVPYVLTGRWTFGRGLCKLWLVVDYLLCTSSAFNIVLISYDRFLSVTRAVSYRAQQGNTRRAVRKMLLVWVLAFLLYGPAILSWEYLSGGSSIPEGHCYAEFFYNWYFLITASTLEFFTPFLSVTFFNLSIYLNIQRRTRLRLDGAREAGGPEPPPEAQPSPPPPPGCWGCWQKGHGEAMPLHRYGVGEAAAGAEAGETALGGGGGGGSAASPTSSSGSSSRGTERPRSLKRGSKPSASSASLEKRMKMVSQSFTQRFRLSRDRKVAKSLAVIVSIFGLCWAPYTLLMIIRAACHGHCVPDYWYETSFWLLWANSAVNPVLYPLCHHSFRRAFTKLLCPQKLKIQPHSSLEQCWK
Histamine H3 receptor (Cavia porcellus), sequence (Q9JI35 whole entry): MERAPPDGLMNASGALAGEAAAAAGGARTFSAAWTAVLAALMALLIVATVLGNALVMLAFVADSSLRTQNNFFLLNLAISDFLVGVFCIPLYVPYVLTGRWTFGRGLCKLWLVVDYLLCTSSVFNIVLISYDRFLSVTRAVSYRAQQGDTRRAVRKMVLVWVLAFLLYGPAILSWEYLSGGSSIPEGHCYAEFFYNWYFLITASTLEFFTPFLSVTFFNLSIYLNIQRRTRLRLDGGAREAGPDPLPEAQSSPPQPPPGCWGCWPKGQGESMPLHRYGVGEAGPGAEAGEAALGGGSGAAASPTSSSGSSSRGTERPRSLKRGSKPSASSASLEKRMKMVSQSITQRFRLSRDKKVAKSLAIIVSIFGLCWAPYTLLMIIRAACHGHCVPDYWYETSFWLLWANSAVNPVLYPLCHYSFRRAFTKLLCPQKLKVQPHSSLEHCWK
Voltage-gated inwardly rectifying potassium channel KCNH2, sequence (Q12809 whole entry): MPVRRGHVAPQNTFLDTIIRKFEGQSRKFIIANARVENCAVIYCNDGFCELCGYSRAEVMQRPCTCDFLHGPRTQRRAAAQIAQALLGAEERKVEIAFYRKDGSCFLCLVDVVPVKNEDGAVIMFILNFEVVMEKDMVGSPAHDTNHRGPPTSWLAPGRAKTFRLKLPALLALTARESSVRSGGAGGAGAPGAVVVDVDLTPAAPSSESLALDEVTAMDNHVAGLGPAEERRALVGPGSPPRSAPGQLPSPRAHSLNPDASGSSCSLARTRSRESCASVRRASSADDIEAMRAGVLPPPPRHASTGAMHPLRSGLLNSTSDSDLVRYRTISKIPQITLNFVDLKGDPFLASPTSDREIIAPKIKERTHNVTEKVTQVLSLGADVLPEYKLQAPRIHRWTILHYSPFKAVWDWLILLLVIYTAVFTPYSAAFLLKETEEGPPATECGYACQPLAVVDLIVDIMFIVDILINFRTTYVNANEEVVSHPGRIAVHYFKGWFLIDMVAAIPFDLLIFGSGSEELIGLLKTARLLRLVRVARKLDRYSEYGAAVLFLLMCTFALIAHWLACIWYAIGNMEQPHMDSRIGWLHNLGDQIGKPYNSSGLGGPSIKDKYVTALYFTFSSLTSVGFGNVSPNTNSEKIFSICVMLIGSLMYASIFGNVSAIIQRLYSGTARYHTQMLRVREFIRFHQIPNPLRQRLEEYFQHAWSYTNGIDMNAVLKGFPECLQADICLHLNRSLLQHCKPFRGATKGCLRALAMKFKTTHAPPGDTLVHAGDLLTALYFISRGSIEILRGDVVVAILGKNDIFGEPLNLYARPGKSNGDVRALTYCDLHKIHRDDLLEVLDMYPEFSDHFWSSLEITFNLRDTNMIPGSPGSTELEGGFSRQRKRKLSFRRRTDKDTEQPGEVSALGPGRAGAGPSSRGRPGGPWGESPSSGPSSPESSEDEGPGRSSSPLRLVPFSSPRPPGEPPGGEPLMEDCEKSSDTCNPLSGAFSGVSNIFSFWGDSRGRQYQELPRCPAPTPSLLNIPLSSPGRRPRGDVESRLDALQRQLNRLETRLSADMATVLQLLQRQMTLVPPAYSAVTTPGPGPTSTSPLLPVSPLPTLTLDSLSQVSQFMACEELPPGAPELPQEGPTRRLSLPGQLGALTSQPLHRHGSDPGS
Histamine H3 receptor, sequence (Q9Y5N1 whole entry): as the sequence (Q865E1 whole entry) above, with N148D, G240A, A282V, T289A, A290T, A300V, Q442H counted along it

- concentration at 0.25 h [3]: 11 µM
- Activity [9]: Not Active
- inhibition (INH) [10]: Not Active
- AUC [11]: 4200 ng·h/mL
- AUC(0-inf) [12]: 700 ng·h/mL
- clearance (Plasma [13]): 16.7 mL/min/kg
- Vd [14]: 3.1 L/kg
- half-life [15]: 4.3 h
- Kp [16]: 0.35
- AUC(0-inf) [17]: 2100 ng·h/mL
- AUC(0-inf) [18]: 380 ng·h/mL
- half-life [19]: 0.83 h
- half-life [20]: 2.3 h
- bioavailability [21]: 58%
- clearance (Plasma [22]): 30 mL/min/kg
- Vd [23]: 3.5 L/kg
- inhibition (INH) (Cytochrome P450 2D6): Active
- inhibition (INH) (Cytochrome P450 2C9): Active
- inhibition at 0.5 µM (CYP3A4): 49%
- CLH (Hepatocyte): 0.031 mL/h
- Stability [24]: Stable
- Stability [25]: Stable
- Stability (Plasma [26]): Stable
- Stability [27]: Stable
- Stability (Plasma [28]): Stable
- inhibition [29]: Active
- EC50 (Histamine H3 receptor): 0.9 nM
- degraded at 48 h [30]: < 2%
- degraded at 48 h [31]: < 2%
- degraded at 48 h [32]: < 2%
- degraded at 48 h [33]: < 2%
- Ki (Histamine receptor H3): 0.97 nM
SMILES: Cc1cc(N2CC[C@H](N3CCC[C@@H]3C)C2)ccc1NC(=O)C1CCOCC1
- Activity (Rattus norvegicus [1]): Active
- Activity (Rattus norvegicus [2]): Active
- Activity (Cynomolgus monkey [4]): Non-toxic
- Activity (Cynomolgus monkey [5]): Non-toxic
- Activity (Mus musculus [6]): Non-toxic
- Activity (Mus musculus [7]): Non-toxic
- IC50 [8]: 18900 nM
